Test results reported in ChEMBL document CHEMBL4266033, “Neolymphostin A Is a Covalent Phosphoinositide 3-Kinase (PI3K)/Mammalian Target of Rapamycin (mTOR) Dual Inhibitor That Employs an Unusual Electrophilic Vinylogous Ester” (J Med Chem, 2018).
Calls of active or inactive are those of the source. The rule behind the calls is not given here.

Tests used:
[1] = molecular target: T1, Phosphatidylinositol 4,5-bisphosphate 3-kinase catalytic subunit gamma isoform (Homo sapiens, UniProt P48736); assay: Binding affinity to human PI3Kgamma equilibrate for 1 hr by scan-kinetic platform assay
T1 sequence (P48736 whole entry, canonical isoform): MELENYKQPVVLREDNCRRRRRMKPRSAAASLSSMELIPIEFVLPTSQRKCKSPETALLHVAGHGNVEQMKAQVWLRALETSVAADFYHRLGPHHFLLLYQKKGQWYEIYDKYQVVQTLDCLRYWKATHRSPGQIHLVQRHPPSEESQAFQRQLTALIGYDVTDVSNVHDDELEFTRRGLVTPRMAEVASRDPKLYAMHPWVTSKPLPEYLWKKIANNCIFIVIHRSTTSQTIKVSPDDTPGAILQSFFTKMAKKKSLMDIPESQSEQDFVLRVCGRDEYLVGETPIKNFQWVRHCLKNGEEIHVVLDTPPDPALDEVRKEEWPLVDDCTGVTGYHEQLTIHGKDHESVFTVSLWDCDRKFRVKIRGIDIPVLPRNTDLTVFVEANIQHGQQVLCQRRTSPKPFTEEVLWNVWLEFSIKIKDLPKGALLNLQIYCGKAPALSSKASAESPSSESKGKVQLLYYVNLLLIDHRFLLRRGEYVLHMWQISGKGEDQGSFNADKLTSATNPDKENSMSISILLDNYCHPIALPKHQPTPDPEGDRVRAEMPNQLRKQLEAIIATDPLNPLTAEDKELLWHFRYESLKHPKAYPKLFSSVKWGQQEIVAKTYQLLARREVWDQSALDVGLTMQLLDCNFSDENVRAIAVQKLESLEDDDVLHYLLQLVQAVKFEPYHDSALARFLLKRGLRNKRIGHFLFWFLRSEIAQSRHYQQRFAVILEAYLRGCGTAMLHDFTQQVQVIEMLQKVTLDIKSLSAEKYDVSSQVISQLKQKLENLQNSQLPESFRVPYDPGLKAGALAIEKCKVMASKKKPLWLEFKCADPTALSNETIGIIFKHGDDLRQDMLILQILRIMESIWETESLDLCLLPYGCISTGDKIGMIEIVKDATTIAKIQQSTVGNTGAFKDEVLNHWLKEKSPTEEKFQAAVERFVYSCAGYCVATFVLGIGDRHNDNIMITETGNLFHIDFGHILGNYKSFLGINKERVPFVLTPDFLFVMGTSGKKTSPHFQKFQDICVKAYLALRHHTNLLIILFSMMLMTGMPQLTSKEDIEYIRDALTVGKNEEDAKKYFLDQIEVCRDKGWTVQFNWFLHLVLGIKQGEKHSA
Method in brief: (§1)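 scanKINETIC format on PI3Kα and PI3Kγ. […] Arm C: equilibrated 1 h. Arm B: equilibrated 1 h, diluted 30-fold, then re-equilibrated. Arm D: diluted immediately, then equilibrated. Kd compared with and without the dilution step to judge reversibility.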

[2] = molecular target: T2, Phosphatidylinositol 4,5-bisphosphate 3-kinase catalytic subunit delta isoform (Homo sapiens, UniProt O00329); assay: Binding affinity to human PI3Kdelta after 1 hr by KINOMEscan assay
T2 sequence (O00329 whole entry): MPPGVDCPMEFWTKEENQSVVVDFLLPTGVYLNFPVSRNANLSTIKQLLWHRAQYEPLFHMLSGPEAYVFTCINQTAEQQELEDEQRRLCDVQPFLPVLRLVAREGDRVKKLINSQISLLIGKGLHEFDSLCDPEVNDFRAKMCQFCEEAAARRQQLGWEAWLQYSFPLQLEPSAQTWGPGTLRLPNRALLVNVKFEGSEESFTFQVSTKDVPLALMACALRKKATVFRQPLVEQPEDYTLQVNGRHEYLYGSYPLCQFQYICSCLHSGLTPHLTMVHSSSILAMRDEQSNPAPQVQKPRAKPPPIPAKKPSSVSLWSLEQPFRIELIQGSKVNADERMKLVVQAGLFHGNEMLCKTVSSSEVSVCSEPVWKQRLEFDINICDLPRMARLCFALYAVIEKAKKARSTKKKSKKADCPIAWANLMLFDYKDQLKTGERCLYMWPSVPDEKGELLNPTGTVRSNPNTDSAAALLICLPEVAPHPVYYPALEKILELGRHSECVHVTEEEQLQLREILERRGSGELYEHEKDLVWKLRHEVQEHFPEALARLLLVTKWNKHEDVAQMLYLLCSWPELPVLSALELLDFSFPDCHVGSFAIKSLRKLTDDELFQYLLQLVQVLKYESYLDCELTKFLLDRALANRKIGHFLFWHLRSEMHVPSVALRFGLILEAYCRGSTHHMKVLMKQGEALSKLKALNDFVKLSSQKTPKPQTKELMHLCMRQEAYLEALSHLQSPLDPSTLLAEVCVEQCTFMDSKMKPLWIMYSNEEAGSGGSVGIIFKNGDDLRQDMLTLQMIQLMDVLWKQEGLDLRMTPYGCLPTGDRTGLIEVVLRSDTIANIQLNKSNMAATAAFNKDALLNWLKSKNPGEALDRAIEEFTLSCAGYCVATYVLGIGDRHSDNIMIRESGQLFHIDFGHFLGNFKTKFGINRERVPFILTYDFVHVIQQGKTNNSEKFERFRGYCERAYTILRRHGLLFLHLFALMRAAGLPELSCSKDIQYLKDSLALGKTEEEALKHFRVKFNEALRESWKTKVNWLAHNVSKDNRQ

[3] = molecular target: Mitogen-activated protein kinase 8 (Homo sapiens) (UniProt P45983); assay: Binding affinity to human JNK1 at 1 uM after 1 hr by KINOMEscan assay
Sequence of Mitogen-activated protein kinase 8 (Homo sapiens) (P45983 whole entry, canonical isoform): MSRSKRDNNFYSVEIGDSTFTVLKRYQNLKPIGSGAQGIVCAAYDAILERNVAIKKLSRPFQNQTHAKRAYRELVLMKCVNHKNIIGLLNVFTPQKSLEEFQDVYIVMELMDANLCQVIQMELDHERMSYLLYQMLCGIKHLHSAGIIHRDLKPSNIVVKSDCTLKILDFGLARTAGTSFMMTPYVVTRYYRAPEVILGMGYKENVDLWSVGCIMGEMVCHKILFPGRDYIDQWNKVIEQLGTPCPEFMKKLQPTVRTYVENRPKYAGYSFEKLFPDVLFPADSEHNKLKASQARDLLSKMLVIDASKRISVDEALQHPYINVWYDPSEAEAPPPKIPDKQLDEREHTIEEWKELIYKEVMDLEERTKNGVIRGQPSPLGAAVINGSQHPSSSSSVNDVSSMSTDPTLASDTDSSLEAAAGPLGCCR

[4] = molecular target: T3, Phosphatidylinositol 4,5-bisphosphate 3-kinase catalytic subunit alpha isoform (Homo sapiens, UniProt P42336); assay: Binding affinity to human PI3Kalpha equilibrate for 1 hr by scan-kinetic platform assay; method in brief: as §1
T3 sequence (P42336 whole entry, canonical isoform): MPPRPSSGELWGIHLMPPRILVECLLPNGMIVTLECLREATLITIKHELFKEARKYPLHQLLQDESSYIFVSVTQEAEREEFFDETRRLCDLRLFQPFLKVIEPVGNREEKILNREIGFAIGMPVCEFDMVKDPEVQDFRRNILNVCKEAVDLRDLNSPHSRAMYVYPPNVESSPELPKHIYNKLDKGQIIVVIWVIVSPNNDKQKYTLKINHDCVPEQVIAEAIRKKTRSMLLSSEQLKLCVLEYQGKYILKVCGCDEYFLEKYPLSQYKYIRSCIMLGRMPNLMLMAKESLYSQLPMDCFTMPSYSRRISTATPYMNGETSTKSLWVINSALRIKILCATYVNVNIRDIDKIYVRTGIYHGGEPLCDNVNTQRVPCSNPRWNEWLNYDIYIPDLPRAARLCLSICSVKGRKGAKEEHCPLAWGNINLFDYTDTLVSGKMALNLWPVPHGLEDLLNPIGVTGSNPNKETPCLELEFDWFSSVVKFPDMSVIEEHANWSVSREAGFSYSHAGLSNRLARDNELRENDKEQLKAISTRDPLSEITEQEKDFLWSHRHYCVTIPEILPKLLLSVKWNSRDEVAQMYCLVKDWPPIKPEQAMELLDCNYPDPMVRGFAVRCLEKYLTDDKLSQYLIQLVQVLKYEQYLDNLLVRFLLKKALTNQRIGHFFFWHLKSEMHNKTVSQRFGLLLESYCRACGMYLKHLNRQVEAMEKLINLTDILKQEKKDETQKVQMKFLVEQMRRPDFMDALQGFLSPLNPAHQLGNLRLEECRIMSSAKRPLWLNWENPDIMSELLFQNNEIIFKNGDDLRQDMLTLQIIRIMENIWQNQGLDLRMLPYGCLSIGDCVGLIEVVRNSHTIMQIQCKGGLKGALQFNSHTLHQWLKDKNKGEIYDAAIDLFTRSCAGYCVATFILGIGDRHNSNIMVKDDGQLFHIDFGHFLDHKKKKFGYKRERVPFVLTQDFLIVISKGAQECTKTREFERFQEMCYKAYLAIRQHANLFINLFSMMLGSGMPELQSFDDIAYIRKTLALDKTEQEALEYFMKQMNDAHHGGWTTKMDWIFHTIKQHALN

[5] = molecular target: T1, Phosphatidylinositol 4,5-bisphosphate 3-kinase catalytic subunit gamma isoform; assay: Binding affinity to human PI3Kgamma diluted 30 fold and equilibrate for 6 hrs by scan-kinetic platform assay; method in brief: as §1
[6] = molecular target: Mitogen-activated protein kinase 9 (Homo sapiens) (UniProt P45984); assay: Binding affinity to human JNK2 at 1 uM after 1 hr by KINOMEscan assay
Sequence of Mitogen-activated protein kinase 9 (Homo sapiens) (P45984 whole entry, looked up, canonical isoform): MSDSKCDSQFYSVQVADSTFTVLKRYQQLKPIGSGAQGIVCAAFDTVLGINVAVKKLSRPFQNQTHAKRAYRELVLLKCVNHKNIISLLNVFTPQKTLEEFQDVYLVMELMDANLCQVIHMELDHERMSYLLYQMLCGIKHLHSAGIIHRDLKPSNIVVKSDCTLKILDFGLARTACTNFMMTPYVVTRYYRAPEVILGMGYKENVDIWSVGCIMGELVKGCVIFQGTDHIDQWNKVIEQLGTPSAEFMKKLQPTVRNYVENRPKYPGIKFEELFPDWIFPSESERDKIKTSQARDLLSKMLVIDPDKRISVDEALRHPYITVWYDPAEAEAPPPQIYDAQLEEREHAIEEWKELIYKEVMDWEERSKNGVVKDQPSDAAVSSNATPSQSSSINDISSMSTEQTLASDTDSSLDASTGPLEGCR

[7] = molecular target: T3, Phosphatidylinositol 4,5-bisphosphate 3-kinase catalytic subunit alpha isoform; assay: Binding affinity to human PI3Kalpha diluted 30 fold and equilibrate for 6 hrs by scan-kinetic platform assay; method in brief: as §1
[8] = molecular target: T4, Aurora kinase A (Homo sapiens) (UniProt O14965); assay: Binding affinity to human AURKA at 1 uM after 1 hr by KINOMEscan assay
T4 sequence (whole entry): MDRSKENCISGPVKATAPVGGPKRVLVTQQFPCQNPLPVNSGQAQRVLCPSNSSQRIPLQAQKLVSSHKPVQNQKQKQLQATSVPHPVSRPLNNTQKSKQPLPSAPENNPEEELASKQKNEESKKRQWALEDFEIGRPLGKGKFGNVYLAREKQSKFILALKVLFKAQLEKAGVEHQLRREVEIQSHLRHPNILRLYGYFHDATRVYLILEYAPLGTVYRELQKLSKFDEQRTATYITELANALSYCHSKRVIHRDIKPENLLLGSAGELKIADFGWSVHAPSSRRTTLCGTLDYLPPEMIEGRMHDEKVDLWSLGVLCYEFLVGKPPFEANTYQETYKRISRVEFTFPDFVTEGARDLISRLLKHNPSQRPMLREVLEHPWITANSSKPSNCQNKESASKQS

[9] = molecular target: Serine/threonine-protein kinase mTOR (Homo sapiens, UniProt P42345); assay: Binding affinity to human mTOR after 1 hr by KINOMEscan assay
[10] = molecular target: Aurora kinase B (Homo sapiens) (UniProt Q96GD4); assay: Binding affinity to human AURKB at 1 uM after 1 hr by KINOMEscan assay
Sequence of Aurora kinase B (Homo sapiens) (Q96GD4 whole entry): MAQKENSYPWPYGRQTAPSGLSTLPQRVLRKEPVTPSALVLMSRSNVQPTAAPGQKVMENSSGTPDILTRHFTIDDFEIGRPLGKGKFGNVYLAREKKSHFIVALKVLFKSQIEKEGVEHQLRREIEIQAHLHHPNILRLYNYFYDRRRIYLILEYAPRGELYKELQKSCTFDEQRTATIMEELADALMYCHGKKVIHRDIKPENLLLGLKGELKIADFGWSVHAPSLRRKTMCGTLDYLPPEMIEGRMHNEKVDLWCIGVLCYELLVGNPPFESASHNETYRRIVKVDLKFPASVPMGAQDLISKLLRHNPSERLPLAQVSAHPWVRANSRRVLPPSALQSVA
Method in brief: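 KINOMEscan competition binding profiling across 97 kinases. Affinity expressed as percent of control.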

CO/C=C/C(=O)c1cc2c3c(c(N)cc(NC(=O)C(C)C)c3n1)N=C2
Kd [1]: 2 to 3.3 nM | Kd [2]: 4.9 nM | Activity [3]: Active | Kd [4]: 0.65 to 0.68 nM | Kd [5]: 80 to 100 nM | Activity [6]: Active | Kd [7]: 18 to 20 nM | Activity [8]: Active | Kd [9]: 10 nM | Activity [10]: Active
